Laboratory results from ChEMBL document CHEMBL4024768, “Discovery and Optimization of Thiazolidinyl and Pyrrolidinyl Derivatives as Inhaled PDE4 Inhibitors for Respiratory Diseases” (J Med Chem, 2017).

Columns and labels:
[1] = Inhibition of PDE4 in human U937 cell lysates assessed as residual cAMP after 2.5 mins by LANCE assay
[2] = Inhibition of PDE4 in human PBMC assessed as reduction in LPS-induced TNFalpha release after 18 hrs by quantitative ELISA
[3] = Protein binding in human plasma at 5 uM after 5 hrs by LC-MS/MS analysis; assay type: ADME, cell-free; conditions: read-out: PPB (converted)
[4] = Intrinsic clearance in human hepatocytes assessed per million cells at 1 uM measured after 90 mins by LC-MS/MS analysis; assay type: ADME, cell-based, Hepatocyte; conditions: read-out: CLH
Method in brief: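 Compound at 1 μM with hepatocytes (1 million cells/mL) in Leibovitz L-15 at 37 °C, in duplicate. Sampled at 0, 10, 20, 30, 60 and 90 min, quenched with ice-cold acetonitrile, centrifuged, and unchanged compound measured by LC−MS/MS. Included 7-ethoxycoumarin and 7-hydroxycoumarin activity controls and cell-free medium controls.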

[5] = Intrinsic clearance in human liver microsomes at 1 uM measured after 60 mins in presence NADPH by LC-MS/MS analysis; assay type: ADME, microsome; conditions: read-out: CLH
Method in brief: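 Compound at 1 μM with human liver microsomes (0.8 mg protein/mL) in Dulbecco's buffer pH 7.4, 1 mM NADPH, 37 °C, in duplicate. Sampled at 0, 5, 10, 20, 30 and 60 min, quenched with ice-cold acetonitrile, and unchanged compound measured by LC−MS/MS. No-NADPH controls; midazolam (1 μM) as phase I control.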

[6] = Metabolic stability in human plasma assessed as compound remaining at 1 uM measured after 60 mins in presence of NADPH by LC-MS/MS analysis; assay type: ADME, cell-free; conditions: read-out: Stability
[7] = Metabolic stability in human lung S9 fraction assessed as compound remaining at 1 uM measured after 60 mins in presence of NADPH by LC-MS/MS analysis; assay type: ADME; conditions: read-out: Stability
[8] = Apparent permeability across basolateral to apical side in human Caco2 cells at 10 uM after 2 hrs by LC-MS/MS analysis; assay type: ADME, cell-based; conditions: Caco-2
[9] = Apparent permeability across apical to basolateral side in human Caco2 cells at 10 uM after 2 hrs by LC-MS/MS analysis; assay type: ADME, cell-based; conditions: Caco-2
Rattus norvegicus = assay: Anti-inflammatory activity in OVA-induced airway inflammation Brown Norway rat model assessed inhibition of eosinophils recruitment in bronchoalveolar lavage fluid administered intratracheally as powder formulation 2 hrs before aerosolized OVA challenge measured at 24 hrs post aerosolized OVA challenge; assay type: functional
Method in brief: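 Male Brown Norway rats sensitized i.p. with OVA (1 mg/rat) plus Al(OH)3 (100 mg/rat) in saline on 3 consecutive days. Challenged 2–3 weeks later with nose-only 1% OVA aerosol for 30 min. Lactose-blended dry powder (10 mg/kg total powder) insufflated intratracheally; dose taken from needle weight difference. BAL with 3 × 4 mL HBSS/EDTA/HEPES at 24 h; total and differential counts by automated counter. ED50 from fitted dose–response curve.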

SMILES | IC50 [1] | IC50 [2] | fraction unbound at 5 h, 5 µM [3] | hepatocyte CLint at 1 µM [4] | microsomal CLint at 1 µM [5] | remaining at 1 h, 1 µM [6] | remaining at 1 h, 1 µM [7] | Papp B→A at 2 h, 10 µM [8] | Papp A→B at 2 h, 10 µM [9] | inhibition (Rattus norvegicus) | ED50 (Rattus norvegicus; inhaled or nasal)
CN(C)C(=O)c1cccc(S(=O)(=O)N2CCCC[C@H]2C(=O)O[C@@H](Cc2c(Cl)c[n+]([O-])cc2Cl)c2ccc(OC(F)F)c(OCC3CC3)c2)c1 (relative stereo) | 0.056 nM | 0.012 nM | 0.0012 | 64.6 µL/min/1e6 cells | 363 µL/min/mg | 104% | 72.5% | 73.4 ×10⁻⁶ cm/s | 21.7 ×10⁻⁶ cm/s | – | –
CS(=O)(=O)N1CCC[C@H]1C(=O)O[C@@H](Cc1c(Cl)c[n+]([O-])cc1Cl)c1ccc(OC(F)F)c(OCC2CC2)c1 (relative stereo) | 0.504 nM | 4.2 nM | – | – | – | – | – | – | – | – | –
Cc1cc(S(=O)(=O)N2CCS[C@H]2C(=O)O[C@@H](Cc2c(Cl)c[n+]([O-])cc2Cl)c2ccc(OC(F)F)c(OCC3CC3)c2)c(C)s1 (relative stereo) | 0.176 nM | 0.17 nM | – | – | – | – | – | – | – | – | –
O=C(O[C@@H](Cc1c(Cl)c[n+]([O-])cc1Cl)c1ccc(OC(F)F)c(OCC2CC2)c1)[C@@H]1CCCN1S(=O)(=O)c1ccccc1 (relative stereo) | 0.109 nM | 0.4 nM | – | – | – | – | – | – | – | – | –
CN(C)C(=O)c1cccc(S(=O)(=O)N2CCS[C@H]2C(=O)O[C@H](Cc2c(Cl)c[n+]([O-])cc2Cl)c2ccc(OC(F)F)c(OCC3CC3)c2)c1 | 3.01 nM | – | – | – | – | – | – | – | – | – | –
CCCC1O[C@@H]2C[C@H]3[C@@H]4CCC5=CC(=O)C=C[C@]5(C)[C@H]4[C@@H](O)C[C@]3(C)[C@]2(C(=O)CO)O1 (stereo partly specified) [BUDESONIDE] | – | – | – | – | – | – | – | – | – | Dose-dependent effect | 0.04 µmol/kg
CN(C)C(=O)c1cccc(S(=O)(=O)N2CCS[C@H]2C(=O)O)c1 | – | > 1000 nM | – | – | – | – | – | – | – | – | –
O=C(O[C@@H](Cc1c(Cl)c[n+]([O-])cc1Cl)c1ccc(OC(F)F)c(OCC2CC2)c1)c1ccccc1 | 0.072 nM | – | – | – | – | – | – | – | – | – | –

The next lines start with results.

IC50 [1] | IC50 [2] | fraction unbound at 5 h, 5 µM [3] | hepatocyte CLint at 1 µM [4] | microsomal CLint at 1 µM [5] | remaining at 1 h, 1 µM [6] | remaining at 1 h, 1 µM [7] | Papp B→A at 2 h, 10 µM [8] | Papp A→B at 2 h, 10 µM [9] | SMILES | inhibition (Rattus norvegicus) | ED50 (Rattus norvegicus; inhaled or nasal)
0.0324 nM | 0.36 nM | – | – | – | – | – | – | – | COc1ccc(S(=O)(=O)N2CCC[C@H]2C(=O)O[C@@H](Cc2c(Cl)c[n+]([O-])cc2Cl)c2ccc(OC(F)F)c(OCC3CC3)c2)cc1OC (relative stereo) | – | –
0.021 nM | 0.04 nM | – | – | – | – | – | – | – | CN(C)C(=O)c1cccc(S(=O)(=O)N2CCS[C@H]2C(=O)O[C@@H](Cc2c(Cl)c[n+]([O-])cc2Cl)c2ccc(OC(F)F)c(OC3CCCC3)c2)c1 (relative stereo) | – | –
0.0533 nM | 0.38 nM | – | – | – | – | – | – | – | CN(C)C(=O)c1cccc(S(=O)(=O)N2CCC[C@@H]2C(=O)O[C@@H](Cc2c(Cl)c[n+]([O-])cc2Cl)c2ccc(OC(F)F)c(OCC3CC3)c2)c1 (relative stereo) | – | –
0.047 nM | 0.047 nM | – | – | – | – | – | – | – | CN(C)C(=O)c1cccc(S(=O)(=O)N2CCS[C@@H]2C(=O)O[C@@H](Cc2c(Cl)c[n+]([O-])cc2Cl)c2ccc(OC(F)F)c(OCC3CC3)c2)c1 | – | –
0.055 nM | 0.035 nM | 0.0017 | 25.9 µL/min/1e6 cells | 268 µL/min/mg | 94% | 52.1% | 4.46 ×10⁻⁶ cm/s | 2.8 ×10⁻⁶ cm/s | CN(C)C(=O)c1cccc(S(=O)(=O)N2CSC[C@H]2C(=O)O[C@@H](Cc2c(Cl)c[n+]([O-])cc2Cl)c2ccc(OC(F)F)c(OCC3CC3)c2)c1 | – | –
0.028 nM | 0.86 nM | – | – | – | – | – | – | – | COCCC(=O)N1CCS[C@H]1C(=O)O[C@@H](Cc1c(Cl)c[n+]([O-])cc1Cl)c1ccc(OC(F)F)c(OCC2CC2)c1 (relative stereo) | – | –
0.041 nM | 0.057 nM | 0.004 | 53.8 µL/min/1e6 cells | 200 µL/min/mg | 101% | 50.7% | 0.82 ×10⁻⁶ cm/s | 0.25 ×10⁻⁶ cm/s | COc1ccc(S(=O)(=O)N2CCS[C@H]2C(=O)O[C@@H](Cc2c(Cl)c[n+]([O-])cc2Cl)c2ccc(OC(F)F)c(OCC3CC3)c2)cc1OC (relative stereo) | – | –
0.031 nM | 0.015 nM | 0.0023 | 33.2 µL/min/1e6 cells | 244 µL/min/mg | 88.2% | 59.7% | 68.4 ×10⁻⁶ cm/s | 13.2 ×10⁻⁶ cm/s | COc1ccc(S(=O)(=O)N2CCCC[C@H]2C(=O)O[C@@H](Cc2c(Cl)c[n+]([O-])cc2Cl)c2ccc(OC(F)F)c(OCC3CC3)c2)cc1C(=O)N(C)C (relative stereo) | – | –
0.026 nM | 0.022 nM | 0.0017 | 47.6 µL/min/1e6 cells | 360 µL/min/mg | 98.8% | 71.2% | 7.67 ×10⁻⁶ cm/s | 0.23 ×10⁻⁶ cm/s | COc1ccc(S(=O)(=O)N2CCS[C@H]2C(=O)O[C@@H](Cc2c(Cl)c[n+]([O-])cc2Cl)c2ccc(OC(F)F)c(OCC3CC3)c2)cc1C(=O)N(C)C (relative stereo) | – | –
